Source: ChEMBL document CHEMBL3046309, “Dihydropiperazine neonicotinoid compounds. Synthesis and insecticidal activity” (J Agric Food Chem, 2003)
pKi: −log10 of the molar value. Activity calls are given as the source filed them. The rule behind the calls is not given here.

How the values were obtained:
Aphis gossypii [1] = assay: Insecticidal activity against Aphis gossypii (cotton aphid) infested expanded cotyledon stage of summer crookneck squash seedlings assessed as mortality at 0.5 ppm applied as spray after 72 hr by dissecting binocular microscopic analysis relative to control; type: functional
In short: (§1)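 Four replicate plants per rate; controls were eight plants sprayed with blank-stock diluent. Plants held 72 h at about 74 °F, 40% RH, 24 h photoperiod. Live nonwinged aphids were counted on cotyledon undersides. Percent control was calculated by Abbott's correction against the solvent blank.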

[2] = target: T1, Nicotinic acetylcholine receptor alpha 5 subunit (Musca domestica, UniProt A9XFY4); assay: Displacement of [3H]imidacloprid from nicotinic acetylcholine receptor in Musca domestica (house fly) head membrane after 1 hr by liquid scintillation counting analysis
T1 sequence (A9XFY4 whole entry): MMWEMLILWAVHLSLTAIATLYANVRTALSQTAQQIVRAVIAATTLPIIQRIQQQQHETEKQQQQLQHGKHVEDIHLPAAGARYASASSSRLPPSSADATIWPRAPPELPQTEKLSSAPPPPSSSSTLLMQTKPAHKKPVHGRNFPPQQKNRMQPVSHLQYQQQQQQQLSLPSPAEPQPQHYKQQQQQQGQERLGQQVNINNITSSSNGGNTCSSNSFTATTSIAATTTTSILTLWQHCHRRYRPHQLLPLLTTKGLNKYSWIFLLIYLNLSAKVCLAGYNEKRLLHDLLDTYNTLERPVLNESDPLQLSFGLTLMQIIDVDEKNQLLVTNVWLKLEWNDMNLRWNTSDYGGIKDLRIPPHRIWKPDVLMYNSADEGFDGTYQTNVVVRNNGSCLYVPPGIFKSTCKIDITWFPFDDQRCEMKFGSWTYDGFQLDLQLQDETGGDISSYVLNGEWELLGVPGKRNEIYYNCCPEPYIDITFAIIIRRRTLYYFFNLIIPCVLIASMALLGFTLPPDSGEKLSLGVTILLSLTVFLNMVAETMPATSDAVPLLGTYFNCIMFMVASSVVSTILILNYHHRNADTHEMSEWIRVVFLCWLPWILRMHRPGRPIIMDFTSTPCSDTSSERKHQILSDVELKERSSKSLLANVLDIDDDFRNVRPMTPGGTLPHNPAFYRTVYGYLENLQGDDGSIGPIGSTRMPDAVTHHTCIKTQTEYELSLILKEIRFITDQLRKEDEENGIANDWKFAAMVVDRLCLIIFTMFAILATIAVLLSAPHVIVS
In short: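 Housefly heads separated from liquid-nitrogen-frozen adults, homogenized in ice-cold sucrose/EDTA/Tris-HCl/PMSF buffer. Membranes were prepared by 1000g then twice 35000g spins, resuspended in 50 mM Tris-HCl pH 7.4 and stored at -80 °C. Binding buffer was 120 mM NaCl, 50 mM Tris-HCl pH 7.4, with [3H]imidacloprid at 2 nM final and DMSO ≤0.25%. Incubation 1 h at 22 °C, then GF/C filtration. Nonspecific binding was set with 10^-4 M nicotine. Three runs in triplicate.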

Aphis gossypii [3] = assay: Insecticidal activity against Aphis gossypii (cotton aphid) infested expanded cotyledon stage of summer crookneck squash seedlings assessed as mortality at 5 ppm applied as spray after 72 hr by dissecting binocular microscopic analysis relative to control; type: functional; in short: as §1
Aphis gossypii [4] = assay: Insecticidal activity against Aphis gossypii (cotton aphid) infested expanded cotyledon stage of summer crookneck squash seedlings assessed as mortality at 50 ppm applied as spray after 72 hr by dissecting binocular microscopic analysis relative to control; type: functional; in short: as §1
Nilaparvata lugens = assay: Insecticidal activity against Nilaparvata lugens (brown plant hopper); type: functional, organism-based
Aphis gossypii [5] = assay: Insecticidal activity against Aphis gossypii (cotton aphid) infested expanded cotyledon stage of summer crookneck squash seedlings assessed as mortality at 0.78 ppm applied as spray after 72 hr by dissecting binocular microscopic analysis relative to control; type: functional; in short: as §1
Nephotettix cincticeps = assay: Insecticidal activity against Nephotettix cincticeps (green rice leafhopper); type: functional, organism-based
Bemisia tabaci = assay: Insecticidal activity against Bemisia tabaci (sweet potato whitefly); type: functional, organism-based

Row | SMILES | mortality at 0.5 ppm (Aphis gossypii [1]) [%] | pKi [2] | mortality at 5 ppm (Aphis gossypii [3]) [%] | mortality at 50 ppm (Aphis gossypii [4]) [%] | Activity (Nilaparvata lugens) | mortality at 0.78 ppm (Aphis gossypii [5]) [%] | Activity (Nephotettix cincticeps) | Activity (Bemisia tabaci)
1 | O=C1/C(=N\S(=O)(=O)C(F)(F)F)NCCN1Cc1ccc(Cl)nc1 | < 50 | 6.23 | 90 | 90 | – | – | – | –
2 | CN1C/C(=N\C#N)N(Cc2ccc(Cl)nc2)CC1=O | – | – | < 50 | 70 | – | – | – | –
3 | O=C1NCCN(Cc2ccc(Cl)nc2)C1=O | 50 | 6.40 | 90 | 90 | – | – | – | –
4 | CN1CCN(Cc2ccc(Cl)nc2)/C(=N/C#N)C1=O | – | 8.22 | – | 90 | Active | 90 | Active | Active
5 | CN(C)C(=O)/C(=N\C#N)N(C)Cc1ccc(Cl)nc1 | – | 5.42 | < 50 | 50 | – | – | – | –
6 | CN1CCN(CC2CCOC2)/C(=N\C#N)C1=O (stereo not drawn) | – | 6.29 | < 50 | < 50 | – | – | – | –
7 | CN1CCN(Cc2cnc(Cl)s2)/C(=N\C#N)C1=O | – | 8.40 | – | 90 | – | 70 | – | –
8 | N#C/N=C1\NCCN1Cc1ccc(Cl)nc1 | – | 7.77 | 90 | 90 | – | – | – | –
9 | O=C1/C(=N\O)NCCN1Cc1ccc(Cl)nc1 | < 50 | – | 50 | 70 | – | – | – | –
10 | O=C1C(=S)NCCN1Cc1ccc(Cl)nc1 | 50 | 5.75 | 50 | 90 | – | – | – | –
11 | N#C/N=C1/NCCN(Cc2ccc(Cl)nc2)C1=O | < 50 | 6.36 | 50 | 90 | – | – | – | –
12 | CO/N=C1/NCCN(Cc2ccc(Cl)nc2)C1=O | 50 | 5.82 | 70 | 90 | – | – | – | –
13 | CN1CCN=C(N(C#N)Cc2ccc(Cl)nc2)C1=O | – | – | < 50 | < 50 | – | – | – | –
14 | NC(=S)N/N=C1/NCCN(Cc2ccc(Cl)nc2)C1=O | – | 5.41 | < 50 | < 50 | – | – | – | –
